From ChEMBL document CHEMBL1914434, “Synthesis, computational studies and preliminary pharmacological evaluation of 2-[4-(aryl substituted) piperazin-1-yl] N, N-diphenylacetamides as potential antipsychotics” (Eur J Med Chem, 2011) come the findings set out here.

Molecules are shown by their SMILES.

Series [1] deals with Mus musculus. In words: Antipsychotic activity in ip dosed Swiss albino mouse assessed as inhibition of apomorphine-induced mesh climbing response administered 10 mins prior to apomorphine challenge measured at 5 mins intervals for up to 20 mins after 10 mins post dose. It is filed as functional. The gist of the method:
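Groups of six mice given test compound, saline (control) or clozapine i.p.; apomorphine 2.5 mg/kg i.p. 10 min later. Mesh climbing scored (0 = no paws on cage) at 5 min intervals for 20 min from 10 min post-apomorphine, maximum total score 20. Mean ± SEM; ED50 (mg/kg, i.p.); Kruskal-Wallis or one-way ANOVA vs control.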

The subject of series [2] is Mus musculus. In words: Antipsychotic activity in ip dosed Swiss albino mouse assessed as inhibition of 5-hydoxytryptophan-induced head twitches behavior administered 30 mins prior to 5-hydoxytryptophan challenge measured at 10 mins intervals for 30 mins after 20 mins post dose. The series is classed as functional. The gist of the method:
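Mice (n = 6/group) pretreated with pargyline 75 mg/kg i.p. to slow 5-HTP breakdown; test compound given i.p. 30 min later, then 5-HTP 50 mg/kg i.p. after a further 30 min. Head twitches scored at 10 min intervals for 30 min from 20 min post-5-HTP. Data as mean ± SEM total score; ED50 (mg/kg, i.p.); Kruskal-Wallis or one-way ANOVA vs control.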

Series [3] is filed under the species Mus musculus. In words: Toxicity in albino mouse assessed as induction of catalepsy measured at 30 mins intervals until 240 mins. The series is classed as organism-based. The settings on record: in vivo. The gist of the method:
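Test drug given i.p. to albino mice (n = 6) in place of haloperidol reference (1.0 mg/kg i.p.). Bar test: time (s) holding forelimbs extended on 4 cm high, 1.0 cm diameter wooden bar, cut-off 1100 s, read at 30 min intervals to 120 min and at 240 min. Run 10.00–16.00 h, quiet room, 23–25 °C. ED50 (mg/kg, i.p.).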

With `O=C(CN1CCN(c2ccccc2)CC1)N(c1ccccc1)c1ccccc1`, the ED50 (in general, the dose that gives a 50% effect, or the effect in half of the subjects) in series [1] was found to be 20.5 mg/kg; in series [2] it was 27 mg/kg; in series [3], 50 mg/kg.
The like results for `Cc1ccc(N2CCN(CC(=O)N(c3ccccc3)c3ccccc3)CC2)cc1` were, in that order, more than 20 mg/kg, 31.2 mg/kg and more than 40 mg/kg.
The like results for `Cc1cccc(N2CCN(CC(=O)N(c3ccccc3)c3ccccc3)CC2)c1C` were, in that order, 28.5 mg/kg, more than 30 mg/kg and more than 40 mg/kg.
The like results for `O=C(CN1CCN(c2cccc(C(F)(F)F)c2)CC1)N(c1ccccc1)c1ccccc1` were, in that order, 21.3 mg/kg, 30 mg/kg and 48 mg/kg.
`COc1ccccc1N1CCN(CC(=O)N(c2ccccc2)c2ccccc2)CC1`: the results for the ED50 in series [1], in series [2] and in series [3] were 8.2 mg/kg, 12.7 mg/kg and 50.4 mg/kg, respectively.
The like results for `COc1cccc(N2CCN(CC(=O)N(c3ccccc3)c3ccccc3)CC2)c1` were, in that order, 10 mg/kg, 15.5 mg/kg and 55.4 mg/kg.
The like results for `O=C(CN1CCN(c2cccc(Cl)c2)CC1)N(c1ccccc1)c1ccccc1` were, in that order, 16.5 mg/kg, 18 mg/kg and 48.4 mg/kg.
With `O=C(CN1CCN(c2ccc(Cl)c(Cl)c2)CC1)N(c1ccccc1)c1ccccc1`, the results for the ED50 in series [1], in series [2] and in series [3] were 24 mg/kg, more than 20 mg/kg and 45 mg/kg, respectively.
The like results for `O=C(CN1CCN(c2ccc(F)cc2)CC1)N(c1ccccc1)c1ccccc1` were, in that order, 13.4 mg/kg, 20 mg/kg and more than 40 mg/kg.
Take `O=C(CN1CCN(c2ccc([N+](=O)[O-])cc2)CC1)N(c1ccccc1)c1ccccc1`: the ED50 in series [1] is 30 mg/kg; in series [2] it was more than 40 mg/kg; in series [3] it was more than 40 mg/kg.
As for `CN1CCN(C2=Nc3cc(Cl)ccc3Nc3ccccc32)CC1` [CLOZAPINE], the ED50 in series [1] was determined as 8.7 mg/kg; in series [2], 2.8 mg/kg.
